Experimental data from ChEMBL document CHEMBL1154894, “Paltolides A--C, anabaenopeptin-type peptides from the palau sponge Theonella swinhoei” (J Nat Prod, 2010).
Active and inactive are the calls of the source. The rule behind the calls is not given here. Numbered stars: 1 amine (or outer) side, 2 acyl side, 3 side chain; on linkers, the order of the positions; unused ones are H or OH. Bridge positions count the residues as written; N and C are the ends. Square brackets hold non-standard residues; d marks the D form. Peptide text beside a SMILES is read from it. X1 = O=C([C@H](Cc1c[nH]c2cc(Cl)c(O)cc12)N[*:1])[*:2]; NMeL = CN[C@@H](CC(C)C)C(=O)O; CO = O=C([*:1])[*:2]

Columns and labels:
[1] = tested on: HCT-116; assay: Cytotoxicity against human HCT116 cells assessed as cell viability up to 100 ug/ml after 72 hrs by MTT assay; format: functional, cell-based
Summary of the method: (§1)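 MTT viability kit assay. Cells seeded at 2 × 10^4 per well and left to adhere 18 h. Exposed to compound for 24 h, then medium replaced or diluted 3-fold with fresh growth medium. Incubated a further 48 h before MTT read-out at A570. At least two separate experiments, each in duplicate.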

[2] = Cytotoxicity against african green monkey BSC1 cells assessed as cell viability up to 100 ug/ml after 72 hrs by MTT assay; format: cell-based; conditions: chlorocebus aethiops, bsc-1, 72 h; summary of the method: as §1
[3] = tested on: Human immunodeficiency virus 1; assay: Antiviral activity against HIV1 expressing SF162 envelope assessed as inhibition of viral entry in human TZM-bl cells up to 100 ug/ml after 48 hrs by luciferase reporter gene assay; format: functional, organism-based
Summary of the method: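 Single-round HIV-1 neutralization in TZM-BL cells using virus pseudotyped with SF162 Envelope, under previously published conditions. At least two separate experiments, each run in duplicate.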

[4] = tested on: TZM; assay: Cytotoxicity against human TZM-bl cells assessed as cell viability up to 100 ug/ml after 72 hrs by MTT assay; format: functional, cell-based; summary of the method: as §1

With `CC(C)C[C@@H]1NC(=O)[C@H](C)NC(=O)[C@H](NC(=O)N[C@@H](CCCNC(=N)N)C(=O)O)CCCCNC(=O)[C@H](Cc2c[nH]c3cc(Cl)c(O)cc23)NC(=O)[C@H](CC(C)C)N(C)C1=O` ({Arg-CO}-[dK]AL[NMeL][X1]; lactam 1-C) the Activity [1] was “inactive”, the Activity [2] was “Not Active” and the Activity [3] was “inactive”. The Activity [4] was “inactive”.
In the case of `CC(C)C[C@@H]1NC(=O)[C@H](C)NC(=O)[C@H](NC(=O)N[C@@H](CCCNC(=N)N)C(=O)O)CCCCNC(=O)[C@H](Cc2c[nH]c3ccccc23)NC(=O)[C@H](CC(C)C)NC1=O` [PALTOLIDE A], the Activity [1] is reported as “inactive”, the Activity [2] is reported as “Not Active” and the Activity [3] is reported as “inactive”. For the same compound, the Activity [4] was “inactive”.
For `CC(C)C[C@@H]1NC(=O)[C@H](C)NC(=O)[C@H](NC(=O)N[C@@H](CCCNC(=N)N)C(=O)O)CCCCNC(=O)[C@H](Cc2c[nH]c3ccc(O)cc23)NC(=O)[C@H](CC(C)C)N(C)C1=O` [PALTOLIDE B], the Activity [1] was “inactive”, the Activity [2] was “Not Active” and the Activity [3] was “inactive”. The Activity [4] was “inactive”.
With `CC(C)C[C@@H]1NC(=O)[C@H](C)NC(=O)[C@H](NC(=O)N[C@@H](CCCNC(=N)N)C(=O)O)CCCCNC(=O)[C@H](Cc2c[nH]c3cc(Br)ccc23)NC(=O)[C@H](CC(C)C)N(C)C1=O` [PALTOLIDE C] the Activity [1] was “inactive”, the Activity [2] was “Not Active” and the Activity [3] was “inactive”. The Activity [4] was “inactive”.
